Source: ChEMBL document CHEMBL4680165, “β-Lactams with antiproliferative and antiapoptotic activity in breast and chemoresistant colon cancer cells” (Eur J Med Chem, 2020)
Active and inactive are the calls of the source. No cut-off for these calls is given here.

Key:
[1] = Selectivity index, ratio of IC50 for human MCF7 cells to IC50 for human HT-29 cells assessed as reduction in cell viability after 72 hrs by alamar blue assay; assay type: functional
[2] = tested on: HT-29; assay: Antiproliferative activity against human HT-29 cells assessed as reduction in cell viability after 72 hrs by alamar blue assay; assay type: functional, cell-based; conditions: HT-29, 72 h
In short: (§1)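 Cells seeded at 5 x 10^3/well (MCF-7) or 1 x 10^4/well (HT-29, HEK-293T) and treated after 24 h with serial dilutions (0.001-100 µM) in 1% v/v ethanol vehicle. Alamar Blue 10% v/v added at 72 h, then 3-5 h at 37 °C in the dark; fluorescence ex 530/em 590 nm. Viability relative to vehicle; IC50 from dose-response curves; mean of three experiments in triplicate.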

[3] = tested on: MCF7; assay: Antiproliferative activity against human MCF7 cells assessed as reduction in cell viability after 72 hrs by alamar blue assay; assay type: functional, cell-based; conditions: MCF7, 72 h; in short: as §1
[4] = tested on: HT-29; assay: Antiangiogenic activity in human HT29 cells assessed as reduction in VEGF secretion at 5 uM after 24 hrs by ELISA; assay type: functional, cell-based
In short: (§2)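 HT-29 cells at 5 x 10^4 per well, cultured 24 h and then exposed to 5 µM compound. Conditioned medium collected on ice and stored at -80 °C. Cytokines and angiogenic, vascular-injury and chemokine factors measured by multiplex panels with overnight supernatant incubation (Angiogenesis Panel 1 and Vascular Injury Panel 2 same day). Medium undiluted except 1:4 for Vascular Injury Panel 2. Secretion normalised to lysate protein by BCA.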

[5] = tested on: HT-29; assay: Antiangiogenic activity in human HT-29 cells assessed as increase in IL-1RA secretion at 5 uM after 24 hrs by ELISA; assay type: functional, cell-based; in short: as §2
[6] = tested on: HT-29; assay: Antiangiogenic activity in human HT29 cells assessed as reduction in IL-1beta secretion at 5 uM after 24 hrs by ELISA; assay type: functional, cell-based; in short: as §2
[7] = tested on: HT-29; assay: Antiangiogenic activity in human HT29 cells assessed as reduction in IL-1alpha secretion at 5 uM after 24 hrs by ELISA; assay type: functional, cell-based; in short: as §2
[8] = Half life of the compound in phosphate buffer at pH 7.4 by HPLC analysis; assay type: physicochemical
In short: (§3)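 Compound stock was 1 mg/mL in mobile phase; 30 µL was diluted into 1 mL phosphate buffer (pH 4, 7.4 or 9) and held at 37 °C. Samples were taken at 0, 5, 30 and 60 min, then hourly to 24 h. Analysis was reverse-phase C18 HPLC with acetonitrile/water mobile phase at 1 mL/min and detection at 254 nm.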

[9] = Half life of the compound in phosphate buffer at pH 4 by HPLC analysis; assay type: physicochemical; in short: as §3
[10] = Half life of the compound in phosphate buffer at pH 9 by HPLC analysis; assay type: physicochemical; in short: as §3
[11] = organism: Bos taurus; assay: Inhibition of bovine brain tubulin polymerization at 10 uM measured at 30 sec interval for 30 mins in presence of GTP by turbidimetry-based spectrophotometric method

Structure (SMILES)	IC50 [2] [nM]	IC50 [3] [nM]	Ratio IC50 [1]	further results
COc1ccc([C@H]2CC(=O)N2c2cc(OC)c(OC)c(OC)c2)cc1F	15	22	1.47	Activity [4]: inactive; Activity [5]: Active; Activity [6]: inactive; Activity [7]: inactive
COc1ccc([C@H]2CC(=O)N2c2cc(OC)c(OC)c(OC)c2)cc1Br	64	60	0.94	–
COc1ccc([C@H]2[C@H](Oc3ccccc3)C(=O)N2c2cc(OC)c(OC)c(OC)c2)cc1Cl	314	430	1.37	half-life [8]: > 15 h; half-life [9]: > 15 h; half-life [10]: > 15 h
COc1ccc([C@@H]2N(c3cc(OC)c(OC)c(OC)c3)C(=O)C2(Cl)Cl)cc1C	319	747	2.34	–
COc1ccc([C@H]2[C@H](N)C(=O)N2c2cc(OC)c(OC)c(OC)c2)cc1F	238	483	2.03	–
COc1ccc([C@H]2[C@H](Oc3ccccc3)C(=O)N2c2cc(OC)c(OC)c(OC)c2)cc1Br	577	818	1.42	–
COc1ccc([C@H]2[C@H](c3ccccc3)C(=O)N2c2cc(OC)c(OC)c(OC)c2)cc1O	430	4	0.01	Activity [4]: inactive; Activity [5]: Active; Activity [6]: inactive; Activity [7]: inactive
COc1ccc([C@H]2CC(=O)N2c2cc(OC)c(OC)c(OC)c2)cc1C	189	317	1.68	–
C=C(C)[C@@H]1C(=O)N(c2cc(OC)c(OC)c(OC)c2)[C@H]1c1ccc(OC)c(Cl)c1	480	270	0.56	–
C=C[C@@H]1C(=O)N(c2cc(OC)c(OC)c(OC)c2)[C@H]1c1ccc(OC)c(Br)c1	91	88	0.97	–
C=C[C@@H]1C(=O)N(c2cc(OC)c(OC)c(OC)c2)[C@H]1c1ccc(OC)c(I)c1	306	215	0.7	–
COc1ccc([C@H]2[C@H](O)C(=O)N2c2cc(OC)c(OC)c(OC)c2)cc1I	21	100	4.77	–
COc1ccc([C@H]2[C@H](c3ccccc3)C(=O)N2c2cc(OC)c(OC)c(OC)c2)cc1Cl	24	230	9.58	–
COc1ccc([C@H]2[C@H](O)C(=O)N2c2cc(OC)c(OC)c(OC)c2)cc1Cl	18	12	0.67	inhibition [11]: Active
COc1ccc([C@H]2[C@H](c3ccccc3)C(=O)N2c2cc(OC)c(OC)c(OC)c2)cc1I	355	648	1.83	half-life [8]: 14 h; half-life [9]: 15 h; half-life [10]: 5 h
COc1ccc([C@H]2[C@H](O)C(=O)N2c2cc(OC)c(OC)c(OC)c2)cc1Br	9	44	4.89	inhibition [11]: Active
COc1ccc([C@H]2[C@H](Oc3ccccc3)C(=O)N2c2cc(OC)c(OC)c(OC)c2)cc1I	232	208	0.9	–

More lines, in order of falling IC50 [2], values ahead:

IC50 [2] [nM]	IC50 [3] [nM]	Structure (SMILES)	Ratio IC50 [1]	further results
1540	1120	COc1ccc([C@@H]2N(c3cc(OC)c(OC)c(OC)c3)C(=O)C2(Cl)Cl)cc1Br	0.73	–
1050	1350	C=C(C)[C@@H]1C(=O)N(c2cc(OC)c(OC)c(OC)c2)[C@H]1c1ccc(OC)c(I)c1	1.29	–
678	323	C=C(C)[C@@H]1C(=O)N(c2cc(OC)c(OC)c(OC)c2)[C@H]1c1ccc(OC)c(F)c1	0.48	–
358	773	C=C(C)[C@@H]1C(=O)N(c2cc(OC)c(OC)c(OC)c2)[C@H]1c1ccc(OC)c(C)c1	2.16	–
333	284	C=C(C)[C@@H]1C(=O)N(c2cc(OC)c(OC)c(OC)c2)[C@H]1c1ccc(OC)c(Br)c1	0.83	–
325	651	COc1ccc([C@H]2[C@H](c3ccccc3)C(=O)N2c2cc(OC)c(OC)c(OC)c2)cc1Br	2	–
313	2240	COc1ccc([C@H]2[C@H](Oc3ccccc3)C(=O)N2c2cc(OC)c(OC)c(OC)c2)cc1C	7.14	–
293	120	C=C[C@@H]1C(=O)N(c2cc(OC)c(OC)c(OC)c2)[C@H]1c1ccc(OC)c(Cl)c1	0.41	–
260	821	COc1ccc([C@H]2CC(=O)N2c2cc(OC)c(OC)c(OC)c2)cc1I	3.16	–
251	885	COc1ccc([C@@H]2N(c3cc(OC)c(OC)c(OC)c3)C(=O)C2(Cl)Cl)cc1I	3.53	–
222	433	COc1ccc([C@H]2[C@H](Cl)C(=O)N2c2cc(OC)c(OC)c(OC)c2)cc1C	1.95	–
197	328	C=C[C@@H]1C(=O)N(c2cc(OC)c(OC)c(OC)c2)[C@H]1c1ccc(OC)c(C)c1	1.67	–
194	603	COc1ccc([C@H]2[C@H](Cl)C(=O)N2c2cc(OC)c(OC)c(OC)c2)cc1Br	3.12	–
190	421	COc1ccc([C@H]2[C@H](Cl)C(=O)N2c2cc(OC)c(OC)c(OC)c2)cc1I	2.22	–
167	141	COc1ccc([C@H]2[C@H](N)C(=O)N2c2cc(OC)c(OC)c(OC)c2)cc1Cl	0.84	half-life [8]: > 24 h; half-life [9]: > 24 h; half-life [10]: > 24 h
155	73	COc1ccc([C@H]2[C@H](Oc3ccccc3)C(=O)N2c2cc(OC)c(OC)c(OC)c2)cc1F (relative stereo)	0.47	–
154	140	COc1ccc([C@H]2CC(=O)N2c2cc(OC)c(OC)c(OC)c2)cc1Cl	0.91	–
154	140	COc1ccc([C@@H]2N(c3cc(OC)c(OC)c(OC)c3)C(=O)C2(Cl)Cl)cc1Cl	0.91	–
153	462	COc1ccc([C@H]2[C@H](c3ccccc3)C(=O)N2c2cc(OC)c(OC)c(OC)c2)cc1C	3.02	–
144	91	COc1ccc([C@H]2[C@H](Cl)C(=O)N2c2cc(OC)c(OC)c(OC)c2)cc1Cl	0.63	–
117	173	COc1ccc([C@@H]2N(c3cc(OC)c(OC)c(OC)c3)C(=O)C2(Cl)Cl)cc1F	1.48	–
37	38	C=C[C@@H]1C(=O)N(c2cc(OC)c(OC)c(OC)c2)[C@H]1c1ccc(OC)c(F)c1	–	–
22	15	COc1ccc([C@H]2[C@H](c3ccccc3)C(=O)N2c2cc(OC)c(OC)c(OC)c2)cc1	0.68	–
15	40	COc1ccc([C@H]2[C@H](Cl)C(=O)N2c2cc(OC)c(OC)c(OC)c2)cc1F	–	–
